Data published in PMC5356508 (Bioconjugate chemistry, 2016).
Several values for one entry are separate records, joined by “and”; a condition that tells them apart may be missing. Equal entries are not always repeated. Where two headings read alike, the source gives them in different places.

Legend:
[1] = Generation of paclitaxel in rabbit whole blood; format: in vitro ADME; conditions: without BME
[2] = Pharmacokinetics: whole blood paclitaxel levels in tumor burdened mice; format: in vivo, B16/F10 tumor burdened C57Bl/6 mice; conditions: 5 μg injected, ELISA, Figure 3A
[3] = Release of paclitaxel in bicarbonate buffer without or with dithiothreitol; format: physicochemical
[4] = test system: A2780 human ovarian cancer cell line; assay: Antiproliferative assay; format: cell-based
[5] = Hydrolytic release of paclitaxel by compound 4 in buffer; format: physicochemical; conditions: 3:1 methanol/PBS buffer pH 7.4; pseudo 1st order kinetics
Summary of the method: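 Test compound stock in methanol was mixed with 1 M PBS pH 7.4 (3:1 methanol:buffer) in a sealed, stirred vial. Aliquots were taken at 0 min and from 30 to 1440 min. Parent and released drug were quantified by C18 reverse-phase HPLC (gradient from 1:1 MeOH:H2O to 100% MeOH, 1 mL/min) against standard curves of both compounds.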

[6] = Accumulation of paclitaxel in solid tumors; format: in vivo, B16/F10 tumor-bearing C57BL/6 mice; conditions: C57BL/6, mouse, tumor homogenate, iv, 2.5 mg/kg
B16/F10 melanoma = assay: Treatment of tumor-burdened mice; format: in vivo, C57BL/6 mice; conditions: treated days 0, 2, 5, 7, after 9 days
Summary of the method: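 B16/F10 melanoma cells were implanted in C57BL/6 mice and grown to tumours of about 500 mm3. Groups of n=4 were injected on days 0, 2, 5 and 7 with native drug (2.5 or 40 mg/kg), nanoparticle formulations (2.5 mg/kg drug equivalent) or PBS control. Tumour volume was measured over time, and the % decrease versus control was taken at day 9.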

[7] = test system: A2780 human ovarian cancer cell line; conditions: cited from earlier work

## CC(=O)O[C@H]1C(=O)[C@]2(C)[C@@H](OC(=O)OCc3ccc(SSc4ccccn4)cc3)C[C@H]3OC[C@@]3(OC(C)=O)[C@H]2[C@H](OC(=O)c2ccccc2)[C@]2(O)C[C@H](OC(=O)[C@H](O)[C@@H](NC(=O)c3ccccc3)c3ccccc3)C(C)=C1C2(C)C [Compound 5]
[1]
  Conversion to paclitaxel in rabbit whole blood (in words): completely converted to paclitaxel essentially immediately
[2]
  release of paclitaxel in the circulation (in words): rapidly degraded to the paclitaxel parent in the circulation
[3]; Buffer + 3-fold excess DTT, 1 h (60 min)
  Percent conversion to paclitaxel: 90%
[3]; Buffer, incubation 0 h
  Percent conversion to paclitaxel: 0.3%
[3]; Buffer, incubation 1 h
  Percent conversion to paclitaxel: 4.1%
[3]; Buffer, incubation 4 h
  Percent conversion to paclitaxel: 4%
[3]; Buffer, incubation 48 h
  Percent conversion to paclitaxel: 14.4%
[3]; Buffer, incubation 72 h
  Percent conversion to paclitaxel: 50% and 50.4%
[4]
  IC50: 34 ± 18 nM

## CC(=O)OC1C(=O)C2(C)C(OC(=O)OCOC(=O)CCCCC3CCSS3)CC3OCC3(OC(C)=O)C2C(OC(=O)c2ccccc2)C2(O)CC(OC(=O)C(O)C(NC(=O)c3ccccc3)c3ccccc3)C(C)=C1C2(C)C (stereo not shown) [Compound 4, (7-O-Paclitaxelcarbonyloxy)methyl 5-(1,2-dithiolan-3-yl)pentanoate]
[5]
  half-life of hydrolysis to paclitaxel: 3.2 h
[4]
  IC50: 4.5 ± 0.4 nM

## CC(=O)OC1C(=O)C2(C)C(O)CC3OCC3(OC(C)=O)C2C(OC(=O)c2ccccc2)C2(O)CC(OC(=O)C(OC(=O)CCC(=O)OCOC(=O)CCCCC3CCSS3)C(NC(=O)c3ccccc3)c3ccccc3)C(C)=C1C2(C)C (stereo not shown) [Compound 6, ((5-(1,2-dithiolan-3-yl)pentanoyl)oxy)methyl paclitaxel-2′-yl succinate]
[4]
  IC50: 6.6 ± 1.7 nM

## CC(=O)O[C@H]1C(=O)[C@@]2(C)[C@H]([C@H](OC(=O)c3ccccc3)[C@]3(O)C[C@H](OC(=O)[C@H](O)[C@@H](NC(=O)c4ccccc4)c4ccccc4)C(C)=C1C3(C)C)[C@]1(OC(C)=O)CO[C@@H]1C[C@@H]2O [paclitaxel]
[6]
  concentration at 24 h: 5 ng/mL
B16/F10 melanoma; Paclitaxel dose 2.5 mg/kg
  Response: Decrease in Tumor Volume vs Control: −24%
B16/F10 melanoma; Paclitaxel dose 40 mg/kg
  Response: Decrease in Tumor Volume vs Control: −68%
[7]
  IC50: 15 ± 1 nM
